The test system of series [1] is Mus musculus. The experiment in a line: Increase of bleeding time in mouse at 30 uM/kg, po administered 60 mins prior to tail incision. It counts as ADME, organism-based. To be noted: in vivo, 1 h. The essentials: (§1)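 Compound, aspirin or vehicle given orally 60 min before cutting the tail 2 mm from the tip, five mice per group. Blood was blotted onto filter paper every 10–15 s until flow stopped. Bleeding time is the interval from incision to cessation.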

Series [2] has as its system Mus musculus. The experiment in a line: Anti-thrombotic activity in collagen and adrenaline challenged mouse pulmonary thromboembolism model assessed as protection from paralysis or death at 30 uM/kg, po administered 60 mins prior to thrombotic challenge. It counts as functional. The essentials:
(§2)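 Mice were dosed orally 60 min before the challenge, alongside a vehicle group. Pulmonary thromboembolism was then induced by tail-vein injection of a collagen plus adrenaline mixture. Groups held ten mice per test agent and five per reference drug or vehicle. The read-out was % protection against hind-limb paralysis or death.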

Series [3] concerns Plasma. The experiment in a line: Anticoagulant activity in mouse platelet poor plasma assessed as increase in prothrombin time at 10 uM by coagulometry. The series is classed as functional, cell-free. The essentials: (§3)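 Mice anaesthetized with ether and bled by cardiac puncture. Platelet-poor plasma was pooled, split into sub-pools and spiked with compound or vehicle. Thrombin time, prothrombin time and APTT were run with commercial kits per manufacturer's instructions on a semi-automated coagulometer. Data given as mean ± SEM, n = 3, compared against vehicle control.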

Series [4] relates to Plasma. The experiment in a line: Anticoagulant activity in mouse platelet poor plasma assessed as increase in prothrombin time at 30 uM by coagulometry. It counts as functional, cell-free. The essentials: as §3
Series [5] relates to Plasma. The experiment in a line: Anticoagulant activity in mouse platelet poor plasma assessed as increase in thrombin time at 30 uM by coagulometry. The series is classed as functional, cell-free. The essentials: as §3
The subject of series [6] is Platelet. The experiment in a line: Antiplatelet activity in mouse platelet rich plasma assessed as inhibition of collagen-induced platelet aggregation at 10 uM by aggregometry. It counts as functional, cell-free. The essentials:
(§4)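 Mice anaesthetized with ether and bled by cardiac puncture. Platelet-rich plasma was pooled, split into sub-pools and spiked with compound or vehicle. Aggregation was induced with ADP or collagen and followed on a dual-channel aggregometer. Data given as mean ± SEM, n = 3, compared against vehicle control.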

Series [7] relates to Platelet. The experiment in a line: Antiplatelet activity in mouse platelet rich plasma assessed as inhibition of collagen-induced platelet aggregation at 30 uM by aggregometry. It counts as functional, cell-free. The essentials:
as §4

For series [8], the system named is Mus musculus. The experiment in a line: Ex-vivo antiplatelet activity in mouse platelet rich plasma assessed as inhibition of collagen-induced platelet aggregation at 30 uM/kg, po for 3 days by aggregometry. It counts as functional.
The subject of series [9] is Mus musculus. The experiment in a line: Ex-vivo anticoagulant activity in mouse platelet poor plasma assessed as increase in thrombin time at 30 uM/kg, po for 3 days by coagulometry. It counts as functional. The essentials:
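Mice were dosed orally for three days, then bled by cardiac puncture under ether anaesthesia. Thrombin time was measured in platelet-poor plasma with a commercial kit on a semi-automated coagulometer and compared with vehicle-treated controls.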

For series [10], the system named is Mus musculus. The experiment in a line: Ex-vivo antiplatelet activity in mouse platelet rich plasma assessed as inhibition of ADP-induced platelet aggregation at 30 uM/kg, po for 3 days by aggregometry. The series is classed as functional.
For series [11], the system named is Plasma. The experiment in a line: Anticoagulant activity in mouse platelet poor plasma assessed as increase in activated partial thromboplastin time at 30 uM by coagulometry. It counts as functional, cell-free. The essentials: as §3
Series [12] has as its system Platelet. The experiment in a line: Antiplatelet activity in mouse platelet rich plasma assessed as inhibition of ADP-induced platelet aggregation at 10 uM by aggregometry. The series is classed as functional, cell-free. The essentials: as §4
Series [13] relates to Plasma. The experiment in a line: Anticoagulant activity in mouse platelet poor plasma assessed as increase in thrombin time at 10 uM by coagulometry. The series is classed as functional, cell-free. The essentials:
as §3

In series [14] the test system is Plasma. The experiment in a line: Anticoagulant activity in mouse platelet poor plasma assessed as increase in activated partial thromboplastin time at 10 uM by coagulometry. It counts as functional, cell-free. The essentials: as §3
Series [15] deals with Platelet. The experiment in a line: Antiplatelet activity in mouse platelet rich plasma assessed as inhibition of ADP-induced platelet aggregation at 30 uM by aggregometry. The series is classed as functional, cell-free. The essentials: as §4
For series [16], the system named is Platelet. The experiment in a line: Antiplatelet activity in mouse platelet rich plasma assessed as inhibition of collagen-induced platelet aggregation at 100 uM by aggregometry. It counts as functional, cell-free. The essentials:
as §4

For series [17], the system named is Platelet. The experiment in a line: Antiplatelet activity in mouse platelet rich plasma assessed as inhibition of ADP-induced platelet aggregation at 100 uM by aggregometry. It counts as functional, cell-free. The essentials:
as §4

Series [18] relates to Mus musculus. The experiment in a line: Increase of bleeding time in mouse at 30 mg/kg, po administered 60 mins prior to tail incision. The series is classed as ADME, organism-based. Further details: dose 30 mg/kg, route oral. To be noted: in vivo, 1 h. The essentials:
as §1

Series [19] concerns Mus musculus. The experiment in a line: Anti-thrombotic activity in collagen and adrenaline challenged mouse pulmonary thromboembolism model assessed as protection from paralysis or death at 30 mg/kg, po administered 60 mins prior thrombotic challenge. The series is classed as functional. The essentials:
as §2

Active and inactive are the calls of the source. The calls are words filed in the database; no cut-off is given here.

As for `COc1ccc(CNC(=O)COc2cccc3c2ccc2c(C)cc(=O)oc23)cc1`, the Activity in the series on Mus musculus [1] is 8.2%; with Mus musculus [2], 10%.
For `Cc1cc(=O)oc2c1ccc1c(OCC(=O)N3CCOCC3)cccc12` the same measures were 66.8% and 30%.
With `Cc1cc(=O)oc2c1ccc1c(OCC(=O)NCc3ccccc3)cccc12`, the Activity came to 8.5% in the series on Mus musculus [1] and 10% with Mus musculus [2].
On to `Cc1cc(=O)oc2c1ccc1c(OCC(=O)NC(C)(C)C)cccc12`, for which the result in the series on Plasma [3], with Plasma [4], in the series on Plasma [11], with Plasma [13] and in the series with Plasma [14] was inactive. In addition, the Activity in the series with Mus musculus [1] amounted to 96.5%; in the series on Mus musculus [2], 40%; in the series on Mus musculus [9], 74%. Besides, in the series with Plasma [5], the result was Active. For the same molecule, the inhibition entry in the series on Platelet [6] and in the series with Platelet [12] was “inactive” throughout. Moreover, the inhibition entry in the series on Platelet [7] and in the series with Platelet [15] was “Active” each time. The “inhibition (INH)” value in the series with Mus musculus [8] came out at 90%; in the series on Mus musculus [10], 38%.
Take `CCCNC(=O)COc1cccc2c1ccc1c(C)cc(=O)oc12`: the outcome in the series on Plasma [3], in the series with Plasma [4], in the series on Plasma [11], with Plasma [13] and with Plasma [14] was inactive. The Activity in the series with Mus musculus [1] is on record as 91.5%; in the series with Mus musculus [2], 40%. In the series on Plasma [5], the result was Active. Moreover, the inhibition result with Platelet [6] and in the series with Platelet [12] was “inactive” in each case. In addition, the inhibition entry in the series with Platelet [7] and in the series with Platelet [15] was “Active” in each case.
On to `CC(=O)Oc1ccccc1C(=O)O` [ASPIRIN], for which the inhibition entry in the series on Platelet [16] and in the series on Platelet [17] was “Active” throughout. Also, the Activity in the series on Mus musculus [18] is 100%; in the series with Mus musculus [19], 37%.
As for `Cc1cc(=O)oc2c1ccc1c(OCC(=O)Nc3ccc(S(N)(=O)=O)cc3)cccc12`, the Activity in the series on Mus musculus [1] is 16.5%; with Mus musculus [2], less than 10%.
Taken in the same sequence, the figures for `Cc1cc(=O)oc2c1ccc1c(OCC(=O)NC(C)C)cccc12` were 66.5% and 10%.
For `Cc1cc(=O)oc2c1ccc1c(OCC(=O)N3CCN(C)CC3)cccc12` the same measures were 8.5% and 10%.
`Cc1ccc(CNC(=O)COc2cccc3c2ccc2c(C)cc(=O)oc23)cc1C`: in the series on Mus musculus [1], the Activity was determined as 58.5%.
In the case of `Cc1cc(=O)oc2c1ccc1c(OCC(=O)Nc3cccc(C(=O)O)c3)cccc12`, the Activity is recorded as 8.5% with Mus musculus [1] and less than 10% in the series with Mus musculus [2].
Consider `COc1cc(NC(=O)COc2cccc3c2ccc2c(C)cc(=O)oc23)cc(OC)c1OC`, for which the Activity in the series with Mus musculus [1] amounted to 41.7%; in the series on Mus musculus [2] it was 20%.
`Cc1cc(=O)oc2c1ccc1c(OCC(=O)N3CCCCC3)cccc12`: the Activity in the series with Mus musculus [1] came to 58.5%; in the series on Mus musculus [2], 30%.
As to `Cc1cc(=O)oc2c1ccc1c(OCC(=O)NCCCO)cccc12`, the outcome in the series on Plasma [3], in the series with Plasma [4], with Plasma [11], in the series with Plasma [13] and in the series with Plasma [14] was inactive. Besides, the Activity with Mus musculus [1] was found to be 112.5%; in the series on Mus musculus [2], 45%. Besides, the outcome in the series on Plasma [5] was Active. Moreover, the inhibition entry in the series with Platelet [6] and in the series on Platelet [12] was “inactive” throughout. The inhibition result in the series on Platelet [7] and in the series with Platelet [15] was “Active” each time.
For `Cc1cc(=O)oc2c1ccc1c(OCC(=O)NC3CCCCC3)cccc12`, the figures for the Activity in the series with Mus musculus [1] and in the series with Mus musculus [2] were 0% and 10%, respectively.

The record behind these values is ChEMBL document CHEMBL2016548, “Synthesis and evaluation of anti-thrombotic activity of benzocoumarin amide derivatives” (Bioorg Med Chem Lett, 2012).
